ChEMBL document CHEMBL2380248, “Matrix metalloproteinase inhibitors based on the 3-mercaptopyrrolidine core” (J Med Chem, 2013)
The source made the active and inactive calls. The rule behind the calls is not given here.

What was measured:
[1] = target: 72 kDa type IV collagenase (Homo sapiens, UniProt P08253); assay: Inhibition of MMP-2 (unknown origin) using Mca-PLGLDpa-AR-NH2 as substrate preincubated for 30 mins by fluorescence assay; conditions: read-out: Ki(app)
Outline: (§1)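 Fluorogenic assay at 25°C in 50 mM HEPES pH 7.5, 10 mM CaCl2, 200 mM NaCl, 0.01% Brij-35, 5 μM TCEP. Inhibitor in DMSO preincubated 30 min with enzyme (0.2–7 nM), then started with Mca-PLGLDpa-AR-NH2 (4 μL of […] in 50% DMSO); product release followed at λex 328/λem 393 nm.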

[2] = target: Matrix metalloproteinase-14 (Homo sapiens, UniProt P50281); assay: Inhibition of MMP-14 (unknown origin) using Mca-PLGLDpa-AR-NH2 as substrate preincubated for 30 mins by fluorescence assay; conditions: read-out: Ki(app); outline: as §1
[3] = Stability of the compound in alpha-modified minimum essential medium at 10000 x IC50 up to 72 hrs in presence of fetal bovine serum; type: ADME; conditions: cattle
Outline: (§2)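 Aliquots then incubated 30 min with MMP-9 (final ~1 nM) in HEPES buffer before substrate addition; relative rates (νi/νo) taken in triplicate and plotted versus time; mean ± SEM.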

[4] = target: T1, Matrix metalloproteinase-9 (Homo sapiens, UniProt P14780); assay: Inhibition of MMP-9 (unknown origin) using Mca-PLGLDpa-AR-NH2 as substrate preincubated for 30 mins by fluorescence assay; conditions: read-out: Ki(app); outline: as §1
T1 sequence (P14780 whole entry): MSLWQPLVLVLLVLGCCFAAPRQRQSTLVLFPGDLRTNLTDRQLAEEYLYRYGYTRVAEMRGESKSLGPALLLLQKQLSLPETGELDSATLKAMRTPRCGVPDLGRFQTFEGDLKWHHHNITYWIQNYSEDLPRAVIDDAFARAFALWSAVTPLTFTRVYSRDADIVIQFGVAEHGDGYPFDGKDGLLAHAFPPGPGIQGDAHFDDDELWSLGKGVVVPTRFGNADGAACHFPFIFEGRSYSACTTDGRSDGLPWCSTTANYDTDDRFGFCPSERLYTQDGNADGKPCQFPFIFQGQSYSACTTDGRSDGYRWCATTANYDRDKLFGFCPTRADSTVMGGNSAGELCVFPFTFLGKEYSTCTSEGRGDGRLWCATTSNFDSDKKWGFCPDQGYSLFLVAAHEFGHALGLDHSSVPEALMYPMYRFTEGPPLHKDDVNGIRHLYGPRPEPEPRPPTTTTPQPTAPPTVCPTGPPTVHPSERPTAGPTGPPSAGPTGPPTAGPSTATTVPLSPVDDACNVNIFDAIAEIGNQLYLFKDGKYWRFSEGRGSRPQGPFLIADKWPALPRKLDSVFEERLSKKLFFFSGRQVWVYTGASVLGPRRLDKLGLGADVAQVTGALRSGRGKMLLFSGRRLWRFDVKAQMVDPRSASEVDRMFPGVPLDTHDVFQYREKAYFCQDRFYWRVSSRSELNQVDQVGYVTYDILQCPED

[5] = Cytotoxicity against human MSC assessed as cell killing up to 100 uM after 24 hrs by trypan blue staining-based hemocytometric analysis relative to control
Outline: (§3)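 Low-passage hMSCs grown in αMEM with L-glutamine, penicillin, streptomycin, 20% FBS at 37°C, 5% CO2; fed every three days to 75% confluency, then given fresh media with inhibitor (log panel 1 μM to 100 μM, constant final DMSO) for 24 h. Cells washed with PBS, trypsinized, pelleted, Trypan Blue counted by hemocytometer; normalized to control, triplicate, mean ± SEM; >20% killing deemed cytotoxic.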

[6] = Cytotoxicity against human MSC assessed as reduction in cell number at 100 uM after 24 hrs by trypan blue staining-based hemocytometric analysis relative to control; parameters: scale not given: the % may be the effect or the level left; outline: as §3
[7] = target: T2, Interstitial collagenase (Homo sapiens, UniProt P03956); assay: Inhibition of MMP-1 (unknown origin) using Mca-PLGLDpa-AR-NH2 as substrate preincubated for 30 mins by fluorescence assay; conditions: read-out: Ki(app); outline: as §1
T2 sequence (P03956 whole entry): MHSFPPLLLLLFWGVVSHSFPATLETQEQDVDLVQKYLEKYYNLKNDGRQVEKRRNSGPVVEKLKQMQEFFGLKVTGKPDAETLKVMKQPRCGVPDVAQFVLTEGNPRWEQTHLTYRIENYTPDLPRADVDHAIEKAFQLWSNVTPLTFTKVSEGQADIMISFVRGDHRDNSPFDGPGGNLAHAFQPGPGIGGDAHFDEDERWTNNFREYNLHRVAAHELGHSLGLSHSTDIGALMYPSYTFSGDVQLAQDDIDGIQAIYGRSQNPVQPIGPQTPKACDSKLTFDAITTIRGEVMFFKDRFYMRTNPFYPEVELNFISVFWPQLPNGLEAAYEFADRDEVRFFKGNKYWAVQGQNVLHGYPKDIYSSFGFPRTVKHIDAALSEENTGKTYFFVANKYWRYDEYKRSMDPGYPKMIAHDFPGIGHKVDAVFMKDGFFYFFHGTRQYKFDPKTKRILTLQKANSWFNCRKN

[8] = target: T3, Matrilysin (Homo sapiens, UniProt P09237); assay: Inhibition of MMP-7 (unknown origin) using Mca-PLGLDpa-AR-NH2 as substrate preincubated for 30 mins by fluorescence assay; conditions: read-out: Ki(app); outline: as §1
T3 sequence (P09237 whole entry): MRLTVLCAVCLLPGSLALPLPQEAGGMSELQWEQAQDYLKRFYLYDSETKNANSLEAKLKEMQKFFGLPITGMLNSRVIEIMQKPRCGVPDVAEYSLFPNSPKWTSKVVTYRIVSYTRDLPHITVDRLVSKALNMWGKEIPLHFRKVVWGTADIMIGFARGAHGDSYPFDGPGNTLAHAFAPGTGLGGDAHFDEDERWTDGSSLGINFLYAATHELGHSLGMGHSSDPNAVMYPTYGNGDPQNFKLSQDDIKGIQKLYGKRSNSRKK

[9] = target: Collagenase 3 (Homo sapiens, UniProt P45452); assay: Inhibition of MMP-13 (unknown origin) using Mca-PLGLDpa-AR-NH2 as substrate preincubated for 30 mins by fluorescence assay; conditions: read-out: Ki(app); outline: as §1
[10] = target: Stromelysin-1 (Homo sapiens, UniProt P08254); assay: Inhibition of MMP-3 (unknown origin) using Mca-PLGLDpa-AR-NH2 as substrate preincubated for 30 mins by fluorescence assay; conditions: read-out: Ki(app); outline: as §1
Sequence of Stromelysin-1 (P08254 whole entry): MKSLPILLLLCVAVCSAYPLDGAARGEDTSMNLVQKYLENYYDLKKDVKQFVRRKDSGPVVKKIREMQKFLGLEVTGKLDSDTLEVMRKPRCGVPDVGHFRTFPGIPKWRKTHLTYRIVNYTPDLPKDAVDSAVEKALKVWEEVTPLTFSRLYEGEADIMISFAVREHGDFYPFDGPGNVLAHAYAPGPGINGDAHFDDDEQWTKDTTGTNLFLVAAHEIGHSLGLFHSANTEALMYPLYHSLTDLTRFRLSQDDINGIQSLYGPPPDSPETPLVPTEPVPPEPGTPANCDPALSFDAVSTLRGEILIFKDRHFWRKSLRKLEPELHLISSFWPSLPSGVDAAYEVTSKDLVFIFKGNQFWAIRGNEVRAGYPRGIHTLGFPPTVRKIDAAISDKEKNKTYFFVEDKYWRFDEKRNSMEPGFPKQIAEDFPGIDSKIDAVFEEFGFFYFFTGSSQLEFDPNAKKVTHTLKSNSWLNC

[11] = target: T1, Matrix metalloproteinase-9; assay: Inhibition of MMP-9 (unknown origin) at 10000 x IC50 incubated up to 72 hrs prior to enzyme addition measured after 30 mins in presence of 20% fetal bovine serum; outline: as §2

Sequence of 72 kDa type IV collagenase (P08253 whole entry): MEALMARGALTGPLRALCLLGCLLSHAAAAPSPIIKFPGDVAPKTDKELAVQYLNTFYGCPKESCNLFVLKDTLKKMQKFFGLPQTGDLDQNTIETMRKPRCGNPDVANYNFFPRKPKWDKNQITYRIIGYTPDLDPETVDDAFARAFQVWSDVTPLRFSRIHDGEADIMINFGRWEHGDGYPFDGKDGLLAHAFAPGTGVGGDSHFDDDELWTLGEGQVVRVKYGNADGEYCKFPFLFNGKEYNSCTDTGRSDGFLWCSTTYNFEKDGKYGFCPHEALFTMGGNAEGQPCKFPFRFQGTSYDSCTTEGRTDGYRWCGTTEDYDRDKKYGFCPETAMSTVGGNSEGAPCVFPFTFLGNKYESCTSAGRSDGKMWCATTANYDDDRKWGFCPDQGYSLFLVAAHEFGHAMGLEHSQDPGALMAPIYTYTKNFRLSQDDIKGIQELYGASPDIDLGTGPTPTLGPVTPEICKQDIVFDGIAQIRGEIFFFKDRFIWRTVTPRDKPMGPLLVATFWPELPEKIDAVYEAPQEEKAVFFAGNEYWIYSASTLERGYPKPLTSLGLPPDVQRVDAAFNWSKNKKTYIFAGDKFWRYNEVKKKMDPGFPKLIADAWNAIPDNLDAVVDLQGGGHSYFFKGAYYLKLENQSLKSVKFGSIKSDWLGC

Ki [1] [µM]	Ki [2] [µM]	Stability [3]	Ki [4] [µM]	Ki [7] [µM]	Ki [8] [µM]	Ki [9] [µM]	Ki [10] [µM]	inhibition [11]	SMILES	Activity [5]	Activity [6] [%]
0.018	0.018	Stable	0.025	3.4	> 20	0.015	–	–	O=S(=O)(N[C@H]1CCC[C@@H]1S)c1ccc(Oc2ccccc2)cc1 (racemic) [listing 1 of 2 here]	<= 20%	40
7.2	3	–	9.6	> 20	> 50	3.4	> 200	–	O=S(=O)(N[C@H]1CCC[C@@H]1S)c1ccccc1 (racemic)	–	–
0.067	0.01	–	0.042	–	36	0.01	> 100	–	O=S(=O)(N[C@@H]1CCC[C@H]1S)c1ccc(Oc2ccccc2)cc1	–	–
–	–	–	–	–	–	–	–	Active	O=S(=O)(N[C@H]1CCC[C@@H]1S)c1ccc(Oc2ccccc2)cc1 (racemic) [listing 2 of 2 here]	–	–
0.24	1.2	–	0.63	10	–	0.23	10	–	O=S(=O)(N[C@H]1CCC[C@@H]1S)c1ccc(-c2ccccc2)cc1 (racemic)	–	–
0.017	0.07	–	0.0049	0.11	0.05	–	0.3	–	CNC(=O)[C@H](Cc1ccccc1)NC(=O)[C@@H](CC(C)C)S[C@H]1CN(C(=O)CN2C(=O)c3ccccc3C2=O)C[C@H]1S (mixture of isomers)	–	–
0.0017	0.007	–	0.00098	0.052	0.011	–	0.0019	–	CNC(=O)[C@H](Cc1ccccc1)NC(=O)[C@@H](CC(C)C)S[C@H]1CN(C(=O)CCCCCN2C(=O)c3ccccc3C2=O)C[C@H]1S (mixture of isomers)	–	–
–	–	–	–	25	> 25	–	–	–	O=S(=O)(N[C@H]1CNC[C@@H]1S)c1ccc(Oc2ccccc2)cc1 (racemic)	–	–
50	> 200	–	200	> 200	> 200	100	> 200	–	O=S(=O)(N[C@H]1CCC[C@@H]1O)c1ccc(Oc2ccccc2)cc1 (racemic)	–	–
–	–	–	–	50	> 200	–	–	–	O=S(=O)(N[C@H]1CNC[C@@H]1S)c1ccc(Oc2ccccc2)cc1	–	–
–	–	Stable	–	> 6	–	–	–	–	CC(=O)NCCCCCC(=O)N1C[C@H](NS(=O)(=O)c2ccc(Oc3ccccc3)cc2)[C@@H](S)C1 (racemic)	<= 20%	–
0.81	0.41	–	0.97	> 100	> 20	0.2	–	–	O=S(=O)(N[C@@H]1CCC[C@@H]1S)c1ccc(Oc2ccccc2)cc1 (racemic)	–	–
–	–	–	–	6.3	4.1	–	–	–	O=S(=O)(N[C@@H]1CNC[C@H]1S)c1ccc(Oc2ccccc2)cc1	–	–
0.2	0.31	–	0.0053	0.26	0.23	–	4.1	–	CNC(=O)[C@H](Cc1ccccc1)NC(=O)[C@@H](CC(C)C)S[C@H]1CNC[C@H]1S (mixture of isomers)	–	–
0.0031	0.0066	Stable	0.0036	> 3	–	–	–	Active	Cl.NCCCCCC(=O)N1C[C@H](NS(=O)(=O)c2ccc(Oc3ccccc3)cc2)[C@@H](S)C1 (racemic)	<= 20%	–
–	–	Stable	–	–	> 25	–	–	–	NC(=O)N1C[C@H](NS(=O)(=O)c2ccc(Oc3ccccc3)cc2)[C@@H](S)C1 (racemic)	<= 20%	–
0.0046	0.031	–	0.038	2.1	> 100	0.017	> 200	–	O=S(=O)(N[C@H]1CCC[C@@H]1S)c1ccc(Oc2ccccc2)cc1	–	–
–	–	–	–	–	> 12	–	–	–	O=C(NCCN1C(=O)c2ccccc2C1=O)N1C[C@H](NS(=O)(=O)c2ccc(Oc3ccccc3)cc2)[C@@H](S)C1 (racemic)	<= 20%	–
0.43	0.068	–	0.28	–	> 100	0.16	–	–	O=S(=O)(N[C@H]1CCC[C@H]1S)c1ccc(Oc2ccccc2)cc1	–	–
25	25	–	> 1.6	> 200	> 200	> 100	> 200	–	O=S(=O)(N[C@@H]1CCC[C@@H]1S)c1ccc(Oc2ccccc2)cc1	–	–
0.0085	0.006	–	0.0039	0.075	0.012	–	0.031	–	CNC(=O)[C@H](Cc1ccccc1)NC(=O)[C@@H](CC(C)C)S[C@H]1CN(C(=O)CCCN2C(=O)c3ccccc3C2=O)C[C@H]1S (mixture of isomers)	–	–
–	–	–	0.0011	–	> 25	–	–	–	CN([C@H]1CN(C(N)=O)C[C@@H]1S)S(=O)(=O)c1ccc(Oc2ccccc2)cc1 (racemic)	–	–
7	85	–	30	> 50	> 100	> 200	> 100	–	NCCCCCC(=O)N1C[C@H](NS(=O)(=O)c2ccc(Oc3ccccc3)cc2)[C@@H](O)C1 (racemic)	–	–
0.014	0.0062	–	0.0057	0.099	0.091	–	0.99	–	CNC(=O)[C@H](Cc1ccccc1)NC(=O)[C@@H](CC(C)C)S[C@H]1CN(C(C)=O)C[C@H]1S (mixture of isomers)	–	–
5.7	> 25	–	4.3	> 200	5.7	28	> 200	–	O=C(N[C@H]1CCC[C@@H]1S)c1ccc(Oc2ccccc2)cc1 (racemic)	–	–
